Data taken from ChEMBL document CHEMBL4145581, “Piperidine Alkaloids with Diverse Skeletons from Anacyclus pyrethrum” (J Nat Prod, 2018).

Target: T1, Menin (Homo sapiens) (UniProt O00255)
T1 sequence (whole entry): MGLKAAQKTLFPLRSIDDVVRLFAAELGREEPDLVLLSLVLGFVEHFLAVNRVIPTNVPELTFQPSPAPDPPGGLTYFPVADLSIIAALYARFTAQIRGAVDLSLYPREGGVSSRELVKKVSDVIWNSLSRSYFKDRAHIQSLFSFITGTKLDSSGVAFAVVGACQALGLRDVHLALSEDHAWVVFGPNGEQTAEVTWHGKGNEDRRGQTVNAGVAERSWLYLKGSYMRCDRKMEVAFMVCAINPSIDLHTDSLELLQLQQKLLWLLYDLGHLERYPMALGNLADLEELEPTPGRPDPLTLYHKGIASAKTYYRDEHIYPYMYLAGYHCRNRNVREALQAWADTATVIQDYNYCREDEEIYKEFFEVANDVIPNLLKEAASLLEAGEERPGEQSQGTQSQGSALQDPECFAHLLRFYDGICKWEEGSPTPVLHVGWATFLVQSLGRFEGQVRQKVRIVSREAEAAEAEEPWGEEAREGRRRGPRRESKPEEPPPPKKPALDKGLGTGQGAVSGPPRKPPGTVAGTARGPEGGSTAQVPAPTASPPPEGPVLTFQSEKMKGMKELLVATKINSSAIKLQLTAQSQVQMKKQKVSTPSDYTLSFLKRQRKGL
Assay: Inhibition of FITC-labelled MLL1 binding to menin (unknown origin) at 20 uM after 120 mins by fluorescence polarization method relative to control
Summary of the method: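 Menin–MLL1 protein–protein interaction inhibition assay with fluorescence polarization read-out on a plate reader. MI-2-2 served as the positive control.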

Row | Compound | inhibition [%]
1 | CC(=O)NC(C)(C)[C@H]1C(=O)C2=CC(C)(C)NC(C)=C2C(=O)[C@@H]1C=C(C)C | < 50
2 | CC1(C)CC2=NC(C)(C)C3=NC(C)(C)CC3(O)C2=N1 (stereo not drawn) | < 50
3 | CC(=O)NC(C)(C)C[C@@]1(O)C(=O)C2=C(C)NC(C)(C)C(=O)C2(C)[C@H]1O (stereo partly drawn) | < 50
4 | CC1=C2NC(C)(C)CC2=NC(C)(C)C1=O | < 50
5 | CC1=CC(=O)NC(C)(C)C1 | < 50
6 | CC(=O)NC(C)(C)C1C=C2CC(C)(C)NC(C)=C2C(=O)C1C (stereo not drawn) | < 50

Now from value to molecule:

Row | inhibition [%] | Compound
7 | < 50 | CC(=O)NC(C)(C)CC1=C[C@@]2(C)C(=O)C(C)(C)NC(C)=C2C1=O
8 | < 50 | CC1=C2C(=O)C3=CC(C)(C)N=C4CC(C)(C)C[C@@]2(CC(C)(C)N1)[C@]34O
9 | < 50 | CC(=O)NC(C)(C)[C@H]1C(=O)C2=CC(C)(C)NC(C)=C2C(=O)[C@@H]1C
10 | < 50 | CC1=CC(C)(C)NC1=O
11 | < 50 | CC1(C)CC(C2OC2(C)C)=CC(=O)N1 (stereo not drawn)
12 | < 50 | CC1(C)CC2=NC(C)(C)C(=O)C(C(C)(C)O)=C2N1
13 | < 50 | CC1=C2C3=C(C)C(=O)C(C)(C)N=C3C[C@@]2(C)CC(C)(C)N1
